Measured values published in ChEMBL document CHEMBL5058577, “EUbOPEN Chemogenomics Library 2 (Multiplex)” (2022).

Tested on: HEK-293T
Test: Multiplex assay against HEK293T
Format: toxicity, cell-based
Conditions: human
How it was run: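 On a CQ1 microscope at 37°C and 5% CO2, live cells were imaged after compound addition. They had been stained at seeding with Hoechst33342, BioTracker Green Microtubule Cytoskeleton Dye, MitoTracker Red and Annexin V Alexa Fluor 680. CellPathfinder machine-learning gating assigned cells to Hoechst high-intensity objects or normal cells, normal cells to healthy, pyknosed or fragmented nuclei, and pyknosed cells to mitotic or apoptotic. Tubulin, mitochondrial-mass and membrane-permeability phenotypes are per cents of healthy-nucleus cells.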

[1] = 12 h, 1 µM, compound concentration 1 uM, replicate 1
[2] = 12 h, 1 µM, compound concentration 1 uM, replicate 2
[3] = 12 h, 10 µM, compound concentration 10 uM, replicate 1
[4] = 12 h, 10 µM, compound concentration 10 uM, replicate 2
[5] = 24 h, 1 µM, compound concentration 1 uM, replicate 1
[6] = 24 h, 1 µM, compound concentration 1 uM, replicate 2
[7] = 24 h, 10 µM, compound concentration 10 uM, replicate 1
[8] = 24 h, 10 µM, compound concentration 10 uM, replicate 2
[9] = 48 h, 1 µM, compound concentration 1 uM, replicate 1
[10] = 48 h, 1 µM, compound concentration 1 uM, replicate 2
[11] = 48 h, 10 µM, compound concentration 10 uM, replicate 1
[12] = 48 h, 10 µM, compound concentration 10 uM, replicate 2

SMILES: Cc1sc2c(c1C)C(c1ccc(Cl)cc1)=N[C@@H](CC(=O)NCCCCCCCCNC(=O)COc1cccc3c1C(=O)N(C1CCC(=O)NC1=O)C3=O)c1nnc(C)n1-2 (stereo not given in full)
- Population Apoptotic (%) [1]: 66%
- Population Fragmented Nuclei (%) [1]: 5%
- Population Healthy Nuclei (%) [1]: 55%
- Population Hoechst High Intensity Objects (%) [1]: 9%
- Population Membrane Permeable-Phenotype (%) [1]: 0%
- Population Mitochondria Different-Phenotype (%) [1]: 73%
- Population Mitotic Cells (%) [1]: 33%
- Population Normal (%) [1]: 90%
- Population Pyknosed Nuclei (%) [1]: 39%
- Population Tubulin-Different-Phenotype (%) [1]: 49%
- Total Cell Count [1]: 175
- Population Apoptotic (%) [2]: 62%
- Population Fragmented Nuclei (%) [2]: 6%
- Population Healthy Nuclei (%) [2]: 69%
- Population Hoechst High Intensity Objects (%) [2]: 30%
- Population Mitochondria Different-Phenotype (%) [2]: 91%
- Population Mitotic Cells (%) [2]: 37%
- Population Normal (%) [2]: 69%
- Population Pyknosed Nuclei (%) [2]: 24%
- Population Tubulin-Different-Phenotype (%) [2]: 59%
- Total Cell Count [2]: 205
- Population Apoptotic (%) [3]: 60%
- Population Fragmented Nuclei (%) [3]: 9%
- Population Healthy Nuclei (%) [3]: 67%
- Population Hoechst High Intensity Objects (%) [3]: 14%
- Population Membrane Permeable-Phenotype (%) [3]: 0%
- Population Mitochondria Different-Phenotype (%) [3]: 75%
- Population Mitotic Cells (%) [3]: 39%
- Population Normal (%) [3]: 85%
- Population Pyknosed Nuclei (%) [3]: 23%
- Population Tubulin-Different-Phenotype (%) [3]: 23%
- Total Cell Count [3]: 363
- Population Apoptotic (%) [4]: 53%
- Population Fragmented Nuclei (%) [4]: 8%
- Population Healthy Nuclei (%) [4]: 66%
- Population Hoechst High Intensity Objects (%) [4]: 37%
- Population Mitochondria Different-Phenotype (%) [4]: 87%
- Population Mitotic Cells (%) [4]: 46%
- Population Normal (%) [4]: 62%
- Population Pyknosed Nuclei (%) [4]: 24%
- Population Tubulin-Different-Phenotype (%) [4]: 39%
- Total Cell Count [4]: 315
- Population Apoptotic (%) [5]: 51%
- Population Fragmented Nuclei (%) [5]: 7%
- Population Healthy Nuclei (%) [5]: 61%
- Population Hoechst High Intensity Objects (%) [5]: 6%
- Population Membrane Permeable-Phenotype (%) [5]: 0%
- Population Mitochondria Different-Phenotype (%) [5]: 58%
- Population Mitotic Cells (%) [5]: 48%
- Population Normal (%) [5]: 93%
- Population Pyknosed Nuclei (%) [5]: 31%
- Population Tubulin-Different-Phenotype (%) [5]: 22%
- Total Cell Count [5]: 261
- Population Apoptotic (%) [6]: 67%
- Population Fragmented Nuclei (%) [6]: 6%
- Population Healthy Nuclei (%) [6]: 70%
- Population Hoechst High Intensity Objects (%) [6]: 30%
- Population Mitochondria Different-Phenotype (%) [6]: 83%
- Population Mitotic Cells (%) [6]: 32%
- Population Normal (%) [6]: 69%
- Population Pyknosed Nuclei (%) [6]: 23%
- Population Tubulin-Different-Phenotype (%) [6]: 31%
- Total Cell Count [6]: 231
- Population Apoptotic (%) [7]: 52%
- Population Fragmented Nuclei (%) [7]: 11%
- Population Healthy Nuclei (%) [7]: 64%
- Population Hoechst High Intensity Objects (%) [7]: 12%
- Population Membrane Permeable-Phenotype (%) [7]: 0%
- Population Mitochondria Different-Phenotype (%) [7]: 64%
- Population Mitotic Cells (%) [7]: 47%
- Population Normal (%) [7]: 87%
- Population Pyknosed Nuclei (%) [7]: 24%
- Population Tubulin-Different-Phenotype (%) [7]: 19%
- Total Cell Count [7]: 397
- Population Apoptotic (%) [8]: 57%
- Population Fragmented Nuclei (%) [8]: 9%
- Population Healthy Nuclei (%) [8]: 60%
- Population Hoechst High Intensity Objects (%) [8]: 39%
- Population Mitochondria Different-Phenotype (%) [8]: 86%
- Population Mitotic Cells (%) [8]: 42%
- Population Normal (%) [8]: 60%
- Population Pyknosed Nuclei (%) [8]: 30%
- Total Cell Count [8]: 346
- Population Apoptotic (%) [9]: 55%
- Population Fragmented Nuclei (%) [9]: 7%
- Population Healthy Nuclei (%) [9]: 58%
- Population Hoechst High Intensity Objects (%) [9]: 2%
- Population Membrane Permeable-Phenotype (%) [9]: 0%
- Population Mitochondria Different-Phenotype (%) [9]: 56%
- Population Mitotic Cells (%) [9]: 44%
- Population Normal (%) [9]: 97%
- Population Pyknosed Nuclei (%) [9]: 33%
- Population Tubulin-Different-Phenotype (%) [9]: 30%
- Total Cell Count [9]: 284
- Population Apoptotic (%) [10]: 67%
- Population Fragmented Nuclei (%) [10]: 9%
- Population Healthy Nuclei (%) [10]: 65%
- Population Hoechst High Intensity Objects (%) [10]: 15%
- Population Mitochondria Different-Phenotype (%) [10]: 78%
- Population Mitotic Cells (%) [10]: 32%
- Population Normal (%) [10]: 84%
- Population Pyknosed Nuclei (%) [10]: 25%
- Population Tubulin-Different-Phenotype (%) [10]: 42%
- Total Cell Count [10]: 289
- Population Apoptotic (%) [11]: 48%
- Population Fragmented Nuclei (%) [11]: 9%
- Population Healthy Nuclei (%) [11]: 55%
- Population Hoechst High Intensity Objects (%) [11]: 14%
- Population Membrane Permeable-Phenotype (%) [11]: 0%
- Population Mitochondria Different-Phenotype (%) [11]: 51%
- Population Mitotic Cells (%) [11]: 51%
- Population Normal (%) [11]: 85%
- Population Pyknosed Nuclei (%) [11]: 35%
- Population Tubulin-Different-Phenotype (%) [11]: 17%
- Total Cell Count [11]: 403
- Population Apoptotic (%) [12]: 65%
- Population Fragmented Nuclei (%) [12]: 15%
- Population Healthy Nuclei (%) [12]: 52%
- Population Hoechst High Intensity Objects (%) [12]: 31%
- Population Mitochondria Different-Phenotype (%) [12]: 76%
- Population Mitotic Cells (%) [12]: 34%
- Population Normal (%) [12]: 69%
- Population Pyknosed Nuclei (%) [12]: 31%
- Population Tubulin-Different-Phenotype (%) [12]: 31%
- Total Cell Count [12]: 300
